Screens as filed in PubChem BioAssay.
The list is not random: actives were taken first. Their share in the collection is about 2.9%.
HCV core dimer: HCV core protein dimerization inhibition. TR-FRET GST/Flag-core106 dimerization, 1536-well. inhibition, % at 5 µM. 0.33% of 300,000 active. AID 1899;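 active means inhibition above the mean of all tested compounds plus 3 SD, set per screening campaign, cut at about 45% in these data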
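assay system = GST-tagged and Flag-tagged HCV core protein residues 1-106 | controls = unlabelled core106 and no-GST-core106 wells | incubation = compound-protein-antibody incubation 4 h at 22.5 °C | probe or stimulus = Eu donor and XL665 acceptor anti-tag antibodies | read-out = % inhibition based on acceptor/donor emission ratio | signal = TR-FRET 671 and 617 nm emission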
A3A deaminase: inhibitors of human APOBEC3A DNA deaminase. inhibition, % at 20 µM. AID 493011. 0.41% of 330,000 active. recombinant A3A, FAM/TAMRA ssDNA deamination fluorescence. P31941;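 active means at least 40% inhibition at 20 µM here, with at most 30% in a related deaminase screen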
Target sequence (P31941 whole entry, looked up): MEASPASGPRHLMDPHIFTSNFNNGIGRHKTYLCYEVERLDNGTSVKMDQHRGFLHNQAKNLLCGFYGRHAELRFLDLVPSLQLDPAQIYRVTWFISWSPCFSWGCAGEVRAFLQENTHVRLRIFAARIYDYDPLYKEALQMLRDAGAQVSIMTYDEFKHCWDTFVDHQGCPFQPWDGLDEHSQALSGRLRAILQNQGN
A3G deaminase: blocks human APOBEC3G single-stranded DNA deamination | Q9HC16 | recombinant A3G, ssDNA deamination FAM/TAMRA fluorescence | inhibition, % at 20 µM | 0.28% of 330,000 active | AID 493012;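 active means inhibition of at least 40% at 20 µM, with no more than 30% in the related APOBEC3A deaminase screen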
ABHD5-PLIN5 inh: blocks binding of human ABHD5 to perilipin-5 | 0.78% of 360,000 active | Split G. princeps luciferase complementation, luminescence, 4 h | AID 602281 | Q00G26+Q8WTS1 | inhibition, % at 4 µM;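 active means inhibition above the mean inhibition across every tested compound plus 3 SD, cut at about 22% in these data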
PRMT1 FP inh: blocks human protein arginine methyltransferase 1; Q99873; recombinant PRMT1, activity-based probe fluorescence polarization; inhibition, % at 2.79 µM; 1.3% of 370,000 active; AID 652257;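 active means inhibition above about 21% made by adding two undisclosed values, limit read from the data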
Target sequence (Q99873 whole entry, looked up): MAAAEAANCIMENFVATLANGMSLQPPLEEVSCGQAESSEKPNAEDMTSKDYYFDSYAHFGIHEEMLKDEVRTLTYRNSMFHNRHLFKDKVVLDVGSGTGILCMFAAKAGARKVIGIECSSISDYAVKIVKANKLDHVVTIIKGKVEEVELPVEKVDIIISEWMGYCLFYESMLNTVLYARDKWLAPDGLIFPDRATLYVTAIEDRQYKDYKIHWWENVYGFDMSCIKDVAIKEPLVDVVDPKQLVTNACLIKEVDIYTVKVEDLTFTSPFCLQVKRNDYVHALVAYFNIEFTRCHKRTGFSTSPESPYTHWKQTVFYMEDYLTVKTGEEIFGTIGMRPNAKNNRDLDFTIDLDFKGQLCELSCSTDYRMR
NS3 helicase inh: inhibitors of Hepatitis C virus NS3 helicase; inhibition, % at 10.9 µM; 0.56% of 290,000 active; AID 1800; NS3 helicase DNA unwinding, Cy5 molecular beacon fluorescence;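 active means inhibition above the mean of all tested compounds plus 3 SD, set per campaign, cut at about 35% in these data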
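Measured by: Cy5 fluorescence, 0 and 60 min reads / Assay system: NS3 helicase fragment of HCV / Control set: low DMSO, high thioflavine S at 110 µM / Times: 1 h reaction at 25 °C, ATP-initiated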
PRMT1 inh conf: confirmation of human PRMT1 inhibitors | recombinant His-PRMT1, activity-based probe fluorescence polarization | shares compounds with PRMT1 FP inh | inhibition, % at 2.79 µM | 42% of 3,300 active;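 active means mean inhibition across replicates above the hit cutoff derived for the earlier primary screen, cut at about 22% in these data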
A number is an active result; i = inactive; nt = no result shown.

SMILES | HCV core dimer | A3A deaminase | A3G deaminase | ABHD5-PLIN5 inh | PRMT1 FP inh | NS3 helicase inh | PRMT1 inh conf
O=C(NC1CCN(Cc2ccccc2)CC1)c1cc(S(=O)(=O)N2CCOCC2)ccc1Cl | nt | nt | nt | i | 113 | nt | i
O=C1NC(c2ccco2)Nc2sc3c(c21)CCN(Cc1ccccc1)C3 (centres undefined) | i | i | i | i | 31 | i | i
CC(=O)c1coc2c1cc(O)c1ccccc12 | i | i | i | i | i | i | nt
Oc1ccc(CNc2ccccc2C(F)(F)F)c2cccnc12 | nt | nt | nt | nt | 47 | nt | 33
Cc1ccc(C(=O)NCCN2CCC(n3c(=O)[nH]c4ccccc43)CC2)cc1C | nt | nt | nt | i | i | nt | nt
CCC12OC(=N)C(C#N)(C1C)C(C#N)(C#N)C(c1ccccc1)O2 (centres undefined) | i | i | i | i | 28 | i | 30
CSc1ncnc2ncn(C)c12 | nt | nt | nt | i | i | nt | nt
COc1cc(NS(=O)(=O)c2ccc(-n3cccn3)cc2)cc(OC)c1 | nt | nt | nt | i | nt | nt | nt
Cc1noc(C)c1S(=O)(=O)N(C)C[C@H]1Oc2ccc(NC(=O)CCC(F)(F)F)cc2C(=O)N([C@H](C)CO)C[C@@H]1C | nt | i | i | i | i | nt | nt
O=c1c2ccccc2nc(SCc2nnc(-c3ccccc3Br)o2)n1Cc1ccco1 | i | i | i | i | 69 | i | 58
C[C@H]1CN([C@@H](C)CO)C(=O)CCCn2cc(nn2)CO[C@@H]1CN(C)C(=O)Nc1ccc2c(c1)OCCO2 | nt | nt | nt | i | i | nt | nt
CC1CC(C)CN(C(=O)C(C)N2CCN(S(=O)(=O)c3ccc(Br)s3)CC2)C1 (centres undefined) | nt | i | i | i | i | nt | nt
Cc1ccsc1C(=O)NNC(=O)c1ccncc1 | nt | i | i | i | 31 | nt | i
NNS(=O)(=O)c1ccc(N2CCCC2=O)c([N+](=O)[O-])c1 | i | i | i | i | 82 | i | 55
COCCn1c(Cc2ccccc2)nnc1SCC(=O)Nc1oc(C)c2c(C)n[nH]c(=O)c12 | i | i | i | i | i | nt | nt
COc1cccc2c1C(=O)c1c(O)c3c(c(O)c1C2=O)CC(O)(C(=O)CO)CC3OC1CC(N(C)C)C(O)C(C)O1 (centres undefined) | nt | nt | nt | i | 193 | nt | 148
O=C(CCc1nc(-c2ccc(Cl)cc2)no1)NCc1ccccc1CN1CCOCC1 | nt | i | i | i | i | nt | nt
CCOC(=O)c1cc2c(ccn2C)n1CC(=O)N(Cc1ccccc1)c1ccccc1 | i | i | i | i | 29 | i | i
C#CCNC(=O)c1cc(-c2ccccc2)sc1N | nt | nt | nt | i | 27 | nt | i
Cc1ccc(/C=C/C(=O)Nc2nc3ccccc3[nH]2)cc1 | i | i | i | i | i | i | nt
CC(=O)C1=C(C)NC(SCC(=O)Nc2nccs2)=C(C#N)C1c1ccccc1Cl (centres undefined) | i | i | i | i | 26 | i | i
Cc1ccc(NC(=O)COC(=O)c2ccc(-n3cccn3)cc2)cc1C | nt | i | i | i | i | nt | nt
Cc1ccc(C)c(-n2c3nc(=O)[nH]c(=O)c-3cc3cc([N+](=O)[O-])ccc32)c1 | i | nt | nt | i | 26 | i | i
CCOC(=O)C1=C(C)N=c2s/c(=C\c3ccncc3)c(=O)n2C1c1ccc2c(c1)OCO2 (centres undefined) | i | i | i | i | i | i | nt
Cc1cc(C)nc(SCC(=O)c2ccc([N+](=O)[O-])cc2)n1 | i | i | i | i | 37 | i | i
SMILES | HCV core dimer | A3A deaminase | A3G deaminase | ABHD5-PLIN5 inh | PRMT1 FP inh | NS3 helicase inh | PRMT1 inh conf
CC(=O)N(C)/C=C1\Sc2ccccc2C1=O | i | i | i | i | 78 | i | i
C=CCn1c(Sc2ncc([N+](=O)[O-])s2)n[nH]c1=O | i | i | i | i | 75 | i | 61
C/C(=N/Nc1ccnc2cc(Cl)ccc12)c1ccc(N)cc1 | i | i | i | i | i | nt | nt
Cc1ccc2sc(N(CCCN(C)C)C(=O)CCS(=O)(=O)c3ccccc3)nc2c1C | i | i | i | i | i | i | nt
O=c1c2ccc(F)cc2sn1-c1ccccc1 | nt | nt | nt | 72 | 80 | nt | 94
Cc1cc(NC(=O)c2ccc3nc(C)sc3c2)no1 | i | i | i | i | 31 | i | i
COc1ccc(NC(=O)COC(=O)CNS(=O)(=O)/C=C/c2ccccc2)cc1OC | nt | i | i | i | i | nt | nt
CCCOc1cccc(C2C(C(=O)c3ccco3)=C(O)C(=O)N2c2nnc(C)s2)c1 (centres undefined) | i | i | i | i | 32 | i | i
CCN(CC)C(=S)Nc1ccc(OC(F)F)cc1 | i | i | i | i | i | i | nt
N#C/C(=C\c1ccccc1[N+](=O)[O-])C(=O)NC1CCCCC1 | i | i | i | i | 32 | i | i
COc1cccc(C2=CC(=O)CC(c3ccco3)C2)c1 (centres undefined) | i | i | i | i | 31 | nt | i
O=C(CN1CCN(c2ccccc2)CC1)c1ccc2cc[nH]c2c1 | i | i | i | i | i | i | nt
CC=Cc1cc(OC)c2c(c1)C(C)C(c1ccc(O)c(OC)c1)O2 (centres undefined) | nt | nt | nt | i | i | nt | nt
CCn1c(-c2nn(-c3ccccc3)ccc2=O)n[nH]c1=S | i | i | i | i | i | i | nt
O=S(=O)(O)c1cc(Cl)cc(N=Nc2ccc(O)cc2O)c1O | nt | nt | nt | i | 86 | nt | 65
Nc1c(C(=O)C2CC2)sc2nc(-c3cccs3)cc(C(F)(F)F)c12 | i | i | i | i | 32 | i | i
Cc1cc(C)n(CC(=O)NNC(=O)COc2ccc(Br)cc2F)n1 | nt | i | i | i | i | nt | nt
CCCc1nnc(NC(=O)CS(=O)(=O)c2ccc(C)cc2)s1 | i | i | i | i | i | i | nt
COc1ccc(OC)c(NC(=O)COc2cc(O)c3c(c2)OC(C)(C)CC3=O)c1 | nt | nt | nt | i | i | nt | nt
O=c1c2cc(Cl)ccc2oc2nc3n(c(=O)c12)CCCS3 | i | i | i | i | 63 | i | 52
Cc1cc(=O)oc2c(C(=O)/C=C/c3ccccc3)c(O)ccc12 | i | i | i | i | i | i | nt
CN(C)CCCN(C(=O)COc1ccccc1)c1nc2cc3c(cc2s1)OCCO3 | i | i | i | i | i | i | nt
COCCN1C(=O)Cc2c1nc(N)c1c(N)nc(N3CCN(c4ccc(F)cc4)CC3)c(C#N)c21 | i | i | i | i | 27 | i | i
COC(=O)C1=C(O)/C(=C\c2ccc(CNC(=O)C(=O)Nc3ccc(C)c(C)c3)o2)N=C1C | i | i | i | i | 45 | i | i
CCCCN1CCN(C2=Nc3ccccc3Sc3ccccc32)CC1 | nt | nt | nt | nt | i | nt | nt
O=c1c2ccccc2nc(SCc2ccccc2)n1Cc1ccco1 | i | i | i | i | i | i | nt
COc1ccccc1NS(=O)(=O)c1cc(N2Cc3ccccc3C2=N)ccc1N1CCOCC1 | i | i | i | i | 27 | i | i
Cc1ccc(C(=O)OCC(=O)Nc2ccc(C)c(S(=O)(=O)N3CCCCC3)c2)c(O)c1 | nt | nt | nt | i | i | nt | nt
